{"source": "ChEMBL document CHEMBL5137029", "about": "“Chemically Tuning Resveratrol for the Effective Killing of Gram-Positive Pathogens” (J Nat Prod, 2022)", "key": {"Bacillus cereus [1]": {"system": "Bacillus cereus", "experiment": "Antibacterial activity against Bacillus cereus ATCC 14579 incubated for 20 hrs by CLSI based broth microdilution method", "format": "functional"}, "Bacillus cereus [2]": {"system": "Bacillus cereus", "experiment": "Antibacterial activity against Bacillus cereus ATCC 10987 incubated for 20 hrs by CLSI based broth microdilution method", "format": "functional"}, "Enterococcus faecalis [3]": {"system": "Enterococcus faecalis", "experiment": "Antibacterial activity against Enterococcus faecalis LMG 08222 incubated for 20 hrs by CLSI based broth microdilution method", "format": "functional"}, "Enterococcus faecalis [4]": {"system": "Enterococcus faecalis", "experiment": "Antibacterial activity against Enterococcus faecalis LMG 16216 incubated for 20 hrs by CLSI based broth microdilution method", "format": "functional"}, "Enterococcus faecalis [5]": {"system": "Enterococcus faecalis", "experiment": "Antibacterial activity against Enterococcus faecalis V583 incubated for 20 hrs by CLSI based broth microdilution method", "format": "functional"}, "Staphylococcus aureus [6]": {"system": "Staphylococcus aureus", "experiment": "Antibacterial activity against Staphylococcus aureus LMG 8224 incubated for 20 hrs by CLSI based broth microdilution method", "format": "functional"}, "Staphylococcus aureus [7]": {"system": "Staphylococcus aureus", "experiment": "Antibacterial activity against Staphylococcus aureus LMG 10147 incubated for 20 hrs by CLSI based broth microdilution method", "format": "functional"}, "Staphylococcus aureus [8]": {"system": "Staphylococcus aureus", "experiment": "Antibacterial activity against Staphylococcus aureus LMG 15975 incubated for 20 hrs by CLSI based broth microdilution method", "format": "functional"}, "Clostridium beijerinckii": {"system": "Clostridium beijerinckii", "experiment": "Antibacterial activity against Clostridium beijerinckii B504 incubated for 24 hrs by CLSI based broth microdilution method", "format": "functional"}, "Clostridium botulinum": {"system": "Clostridium botulinum", "experiment": "Antibacterial activity against Clostridium botulinum CECT551 incubated for 24 hrs by CLSI based broth microdilution method", "format": "functional"}, "Clostridioides difficile": {"system": "Clostridioides difficile", "experiment": "Antibacterial activity against Clostridium difficile CECT531 incubated for 24 hrs by CLSI based broth microdilution method", "format": "functional"}, "[9]": {"experiment": "Antibacterial activity against Clostridium-ihumii AP5 incubated for 24 hrs by CLSI based broth microdilution method", "format": "functional"}, "Clostridium perfringens": {"system": "Clostridium perfringens", "experiment": "Antibacterial activity against Clostridium perfringens CECT376 incubated for 24 hrs by CLSI based broth microdilution method", "format": "functional"}, "Clostridium tetani": {"system": "Clostridium tetani", "experiment": "Antibacterial activity against Clostridium tetani CECT 4629 incubated for 24 hrs by CLSI based broth microdilution method", "format": "functional"}, "[10]": {"experiment": "Cytotoxicity against human MRC5 cells assessed as cellular metabolism incubated for 72 hrs by MTT assay", "format": "toxicity, cell-based", "how_it_was_run": "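MRC-5 cells in DMEM (1 g/L glucose) with 10% heat-inactivated FBS, 2 mM glutamine, penicillin/streptomycin, at 37 °C, 5% CO2. 5 × 10^3 cells/well seeded with increasing compound concentrations, 72 h. MTT added for 4 h, formazan dissolved in DMSO, A570 read. Sigmoidal fit for 50% growth reduction vs untreated; three independent experiments in triplicate.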"}, "[11]": {"experiment": "(§1) Hemolytic activity in human erythrocytes at […] incubated for 1 hrs", "format": "toxicity, cell-based, Erythrocyte", "conditions": "erythrocytes, read-out: Activity"}, "Bacillus cereus [12]": {"system": "Bacillus cereus", "experiment": "Bactericidal activity against Bacillus cereus ATCC 10987 at 16 uM measured upto 24 hrs by CLSI based broth microdilution method", "format": "functional, organism-based", "how_it_was_run": "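Each well then used as a 10% inoculum into fresh cMHB and incubated at 37 °C for 24 h. No regrowth in the MIC range was scored bactericidal, regrowth bacteriostatic. Triplicate.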"}, "Bacillus cereus [13]": {"system": "Bacillus cereus", "experiment": "Antibacterial activity against Bacillus cereus ATCC 10987 assessed as decrease in membrane integrity at 2x MIC incubated for 18 hrs by propidium iodide staining assay", "format": "functional, organism-based", "how_it_was_run": "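B. cereus grown 18 h in LB at 37 °C, washed in 5 mM HEPES pH 7.4 + 5 mM glucose, OD600 0.5, loaded with 10 μg/mL propidium iodide for 10 min. […] Gramicidin S positive control; triplicate.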"}, "Bacillus cereus [14]": {"system": "Bacillus cereus", "experiment": "Inhibition of electron transport chain in Bacillus cereus ATCC 10987 by measuring reduction of resazurin upto 120 min by resazurin dye based assay", "conditions": "DDE = dose-dependent effect", "how_it_was_run": "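B. cereus grown in LB to OD600 1, washed and resuspended in cMHB at OD600 0.2 with 100 μg/mL resazurin. Compounds added at the indicated concentrations; resorufin fluorescence (ex/em 550/590 nm) read every 5 min for 125 min. CCCP at 400, 200, 100 μM positive control; untreated cells and medium with resazurin negative controls; triplicate.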"}, "Erythrocyte": {"system": "Erythrocyte", "experiment": "as §1", "format": "toxicity, cell-based", "conditions": "erythrocyte, 1 h, […]"}, "Bacillus cereus [15]": {"system": "Bacillus cereus", "experiment": "Antibacterial activity against Bacillus cereus ATCC 10987 assessed as membrane potential change at 0.5 to 2X MIC incubated for 20 mins by DiSC3(5) staining based assay", "format": "functional, organism-based", "how_it_was_run": "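B. cereus grown in LB to OD600 1, washed in glucose-HEPES pH 7.4, OD600 0.5, loaded with 2 μM DiSC3(5) for 20 min at 37 °C for baseline. […] Gramicidin S positive control; untreated cells and dye-only medium negative controls; triplicate.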"}}, "note": "The source made the active and inactive calls. The rule behind the calls is not given here."}
{"compound": "CC(C)(C)[Si](C)(C)Oc1cc(O)cc(/C=C/c2ccc(O)cc2)c1", "values": [{"measurement": "MIC", "setting": "Bacillus cereus [1]", "value": 16, "unit": "µM"}, {"measurement": "MIC", "setting": "Bacillus cereus [2]", "value": 16, "unit": "µM"}, {"measurement": "MIC", "setting": "Enterococcus faecalis [3]", "value": 8, "unit": "µM"}, {"measurement": "MIC", "setting": "Enterococcus faecalis [4]", "value": 16, "unit": "µM"}, {"measurement": "MIC", "setting": "Enterococcus faecalis [5]", "value": 16, "unit": "µM"}, {"measurement": "MIC", "setting": "Staphylococcus aureus [6]", "value": 16, "unit": "µM"}, {"measurement": "MIC", "setting": "Staphylococcus aureus [7]", "value": 16, "unit": "µM"}, {"measurement": "MIC", "setting": "Staphylococcus aureus [8]", "value": 16, "unit": "µM"}, {"measurement": "MIC", "setting": "Clostridium beijerinckii", "value": 26.6, "unit": "µM"}, {"measurement": "MIC", "setting": "Clostridium botulinum", "value": 16, "unit": "µM"}, {"measurement": "MIC", "setting": "Clostridioides difficile", "value": 26.6, "unit": "µM"}, {"measurement": "MIC", "setting": "[9]", "value": 32, "unit": "µM"}, {"measurement": "MIC", "setting": "Clostridium perfringens", "value": 32, "unit": "µM"}, {"measurement": "MIC", "setting": "Clostridium tetani", "value": 6.6, "unit": "µM"}, {"measurement": "IC50 at 72 h", "setting": "[10]", "value": 2.7, "unit": "µM"}, {"measurement": "hemolysis at 1 h, […]", "setting": "[11]", "value": 18.4, "unit": "%"}]}
{"compound": "CC[Si](CC)(CC)Oc1cc(O)cc(/C=C/c2ccc(O)cc2)c1", "values": [{"measurement": "IC50 at 72 h", "setting": "[10]", "value": 21.3, "unit": "µM"}]}
{"compound": "GENTAMICIN", "values": [{"measurement": "MIC", "setting": "Bacillus cereus [2]", "value": 4, "unit": "µM"}, {"measurement": "MIC", "setting": "Enterococcus faecalis [5]", "value": "> 32", "unit": "µM"}, {"measurement": "MIC", "setting": "Staphylococcus aureus [6]", "value": 1, "unit": "µM"}, {"measurement": "MIC", "setting": "Clostridioides difficile", "value": "> 32", "unit": "µM"}, {"measurement": "MIC", "setting": "Clostridium perfringens", "value": "> 32", "unit": "µM"}]}
{"compound": "CCCCOc1cc(O)cc(/C=C/c2ccc(O)cc2)c1", "values": [{"measurement": "MIC", "setting": "Bacillus cereus [1]", "value": 32, "unit": "µM"}, {"measurement": "MIC", "setting": "Bacillus cereus [2]", "value": 32, "unit": "µM"}, {"measurement": "MIC", "setting": "Enterococcus faecalis [3]", "value": 128, "unit": "µM"}, {"measurement": "MIC", "setting": "Enterococcus faecalis [4]", "value": 128, "unit": "µM"}, {"measurement": "MIC", "setting": "Enterococcus faecalis [5]", "value": 128, "unit": "µM"}, {"measurement": "MIC", "setting": "Staphylococcus aureus [6]", "value": 64, "unit": "µM"}, {"measurement": "MIC", "setting": "Staphylococcus aureus [7]", "value": 64, "unit": "µM"}, {"measurement": "MIC", "setting": "Staphylococcus aureus [8]", "value": 32, "unit": "µM"}, {"measurement": "MIC", "setting": "Clostridium beijerinckii", "value": 26.6, "unit": "µM"}, {"measurement": "MIC", "setting": "Clostridium botulinum", "value": 32, "unit": "µM"}, {"measurement": "MIC", "setting": "Clostridioides difficile", "value": 64, "unit": "µM"}, {"measurement": "MIC", "setting": "[9]", "value": 64, "unit": "µM"}, {"measurement": "MIC", "setting": "Clostridium perfringens", "value": 64, "unit": "µM"}, {"measurement": "MIC", "setting": "Clostridium tetani", "value": 16, "unit": "µM"}]}
{"compound": "CCCCOc1cc(/C=C/c2ccc(OS(=O)(=O)O)cc2)cc(OS(=O)(=O)O)c1", "values": [{"measurement": "Activity", "setting": "Bacillus cereus [12]", "value": "Active"}, {"measurement": "Activity", "setting": "Bacillus cereus [13]", "value": "Active"}, {"measurement": "inhibition", "setting": "Bacillus cereus [14]", "value": "Dde"}, {"measurement": "Activity", "setting": "Erythrocyte", "value": "Non-Toxic"}, {"measurement": "Activity", "setting": "Bacillus cereus [15]", "value": "Active"}]}
